For series [1], the system named is Moloney murine sarcoma virus. The series can be described thus: In vitro effective dose against Moloney murine sarcoma virus induced transformation of C3H embryo fibroblast cells. Type of series: functional. The note with it: read-out: ED50 (the source's name). An outline of the steps:
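C3H mouse embryo cells are seeded at 20 000 cells/mL per well and grown 24 h. They are infected with 80 foci-forming units of Moloney MSV for 90 min, then given fresh medium with varying compound concentrations. Transformation is examined microscopically after 6-7 days. ED50 is the dose giving a 50% reduction in transformation.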

A short description of series [2]: In vitro minimum cytotoxic concentration in C3H embryo fibroblast cells. The note with it: Mus musculus. Type of series: functional. An outline of the steps:
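Minimal cytotoxic concentration in C3H mouse embryo cells, run in the same 48-well setup as the MSV transformation assay: the concentration producing microscopically visible alteration of cell morphology.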

A short description of series [3]: Minimum cytotoxic concentration in HeLa cell cultures. Type of series: cell-based. The settings on record: human, HeLa cells.
Series [4] relates to HeLa. The series can be described thus: Minimum inhibitory concentration against Vesicular stomatitis virus in HeLa cell cultures. Type of series: functional. The note with it: Homo sapiens. A digest of the protocol: (§1)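 Confluent HeLa, Vero or primary rabbit kidney cell cultures in microtiter trays are inoculated with 100 CCID50 of virus. After 1 h adsorption, residual virus is removed and cells are incubated with varying compound concentrations. Cytopathogenicity is recorded once it is complete in untreated virus-infected controls. MIC is the concentration inhibiting virus-induced cytopathogenicity.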

For series [5], the system named is HeLa. The series can be described thus: Minimum inhibitory concentration against polio virus 1 in HeLa cell cultures. Type of series: functional. The note with it: Homo sapiens. A digest of the protocol:
as §1

A further series is filed under the species Homo sapiens. The series can be described thus: Cytotoxic dose against uninfected human MT-4 cell. The settings on record: MT4, read-out: CD50 (the source's name). Type of series: functional. An outline of the steps:
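Cytotoxicity counterpart of the HIV assay: uninfected human MT-4 lymphocytes exposed to the compounds. CD50 is the dose that reduces viability of these uninfected cells by 50%.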

The subject of series [6] is Human immunodeficiency virus 1. The series is described as follows: Effective dose against HIV-1 induced cytopathogenicity in human MT-4 cell. Type of series: functional. The settings on record: Human immunodeficiency virus 1, MT4; read-out: ED50 (the source's name). A digest of the protocol:
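HIV (HTLV-III_B) is taken from the culture supernatant of a persistently infected HUT-78 line. Human MT-4 lymphocytes are infected and the assay scores inhibition of virus-induced cytopathogenicity. ED50 is the dose giving 50% protection of MT-4 cells against the viral cytopathic effect.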

Series [7] in a line: Minimum cytotoxic concentration in primary rabbit kidney cell cultures. Type of series: cell-based, Oryctolagus cuniculus. The note with it: primary rabbit kidney cells.
A further series has as its system Coxsackievirus B4. The series is described as follows: Minimum inhibitory concentration against Coxsackie virus B4 in Vero cell cultures. Type of series: functional. The settings on record: Enterovirus B. A digest of the protocol: as §1
In another series the test system is Semliki Forest virus. The series can be described thus: Minimum inhibitory concentration against forest virus in Vero cell cultures. Type of series: functional. An outline of the steps: as §1
In a further series the test system is Sindbis virus. The series is described as follows: Minimum inhibitory concentration against Sindbis virus in Vero cell cultures. Type of series: functional. A digest of the protocol: as §1
In the next series the test system is Human respirovirus 3. The series can be described thus: Minimum inhibitory concentration against parainfluenza 3 virus in Vero cell cultures. Type of series: functional. A digest of the protocol: as §1
Series [8] concerns Mammalian orthoreovirus 1. The series is described as follows: Minimum inhibitory concentration against reovirus in Vero cell cultures. Type of series: functional. A digest of the protocol:
as §1

The test system of another series is Vaccinia virus. The series is described as follows: Minimum inhibitory concentration against Vaccinia virus in primary rabbit kidney cell cultures. Type of series: functional. The settings on record: Orthopoxvirus vaccinia. A digest of the protocol: as §1
For series [9], the system named is Vesicular stomatitis virus. The series can be described thus: Minimum inhibitory concentration against Vesicular stomatitis virus in primary rabbit kidney cell cultures. Type of series: functional. An outline of the steps: as §1
For series [10], the system named is HeLa. The series is described as follows: Minimum inhibitory concentration against Coxsackie virus B4 in HeLa cell cultures. Type of series: functional. The settings on record: Homo sapiens. A digest of the protocol:
as §1

Series [11] is described as follows: Minimum cytotoxic concentration in Vero cell cultures. Type of series: cell-based. The note with it: chlorocebus sabaeus, Vero cells.

≈ marks a conversion by molar mass, not a printed value.

With `CC(C)(C)[Si](C)(C)OC[C@H]1O[C@@H](n2cnc3c(N)ncnc32)[C@H](O[Si](C)(C)C(C)(C)C)[C@@H]1C#N`, the EC50 in series [1] was above 1.6 µg/mL; in series [6], 2.1 µM. For the same compound, the MCC was 8 µg/mL in series [2], 400 µg/mL in series [3], 10 µg/mL in series [7] and 10 µg/mL in [11]. For the same compound, the MIC is 150 µg/mL (≈ 297 µM) with HeLa [4]; above 200 µg/mL with HeLa [5]; above 4 µg/mL against Coxsackievirus B4; above 4 µg/mL against Semliki Forest virus; above 4 µg/mL against Sindbis virus; above 4 µg/mL against Human respirovirus 3. Besides, the MIC in series [8] is above 4 µg/mL; against Vaccinia virus it was above 4 µg/mL; in series [9], above 4 µg/mL; against HeLa [10] it was above 200 µg/mL. Moreover, the CC50 in the series filed under Homo sapiens worked out at 5.1 µM.

For `CC(C)(C)[Si](C)(C)OC[C@H]1O[C@@H](n2ccc(=O)[nH]c2=O)[C@H](O[Si](C)(C)C(C)(C)C)[C@@H]1C#N`, the results for the EC50 in series [1] and in series [6] were 5.6 µg/mL (≈ 11.6 µM) and 3.2 µM, respectively. The MCC is above 8 µg/mL in series [2], above 40 µg/mL in series [3], above 10 µg/mL in series [7] and above 10 µg/mL in series [11]. Besides, the MIC was above 10 µg/mL in the series with HeLa [4]; above 10 µg/mL against HeLa [5]; above 4 µg/mL with Coxsackievirus B4; above 4 µg/mL with Semliki Forest virus; above 4 µg/mL against Sindbis virus; above 4 µg/mL in the series with Human respirovirus 3. Moreover, the MIC in series [8] is above 4 µg/mL; against Vaccinia virus, above 4 µg/mL; in series [9] it was above 4 µg/mL; in the series on HeLa [10], above 10 µg/mL. Besides, the CC50 in the series filed under Homo sapiens is 6.6 µM.

Regarding `Cc1cn([C@H]2C[C@H](C#N)[C@@H](CO)O2)c(=O)[nH]c1=O`, the EC50 in [1] was above 16 µg/mL; in series [6], above 16 µM. The MCC in [2] was 80 µg/mL; in series [3], 200 µg/mL; in [7], 100 µg/mL; in series [11] it was above 10 µg/mL. The MIC is above 100 µg/mL in the series with HeLa [4]; above 100 µg/mL in the series on HeLa [5]; above 10 µg/mL in the series on Coxsackievirus B4; above 10 µg/mL in the series with Semliki Forest virus; above 10 µg/mL against Sindbis virus; above 10 µg/mL with Human respirovirus 3. For the same compound, the MIC in series [8] is above 10 µg/mL; against Vaccinia virus, 20 µg/mL (≈ 79.6 µM); in [9], above 40 µg/mL; against HeLa [10], above 100 µg/mL. Also, the CC50 in the series filed under Homo sapiens worked out at 30 µM.

In the case of `N#C[C@H]1[C@@H](O)[C@H](n2ccc(=O)[nH]c2=O)O[C@@H]1CO`, the EC50 in series [1] was above 200 µg/mL; in series [6], above 80 µM. The MCC in [2], in [3], in series [7] and in series [11] was above 200 µg/mL each time. The MIC in the series on HeLa [4] was above 200 µg/mL; with HeLa [5], above 200 µg/mL; in the series with Coxsackievirus B4, above 100 µg/mL; in the series with Semliki Forest virus, above 100 µg/mL; against Sindbis virus, above 100 µg/mL; against Human respirovirus 3 it was above 100 µg/mL. For the same compound, the MIC in series [8] is above 100 µg/mL; against Vaccinia virus, above 200 µg/mL; in series [9], above 200 µg/mL; in the series with HeLa [10] it was above 200 µg/mL. Also, the CC50 in the series filed under Homo sapiens is 147 µM.

Take `CC(C)(C)[Si](C)(C)OC[C@H]1O[C@@H](n2ccc(=O)[nH]c2=O)[C@H](O[Si](C)(C)C(C)(C)C)[C@H]1C#N`: the EC50 is 2.2 µg/mL (≈ 4.57 µM) in series [1] and above 6.04 µM in series [6]. Also, the MCC in series [2] was above 3.2 µg/mL; in series [3], 4 µg/mL; in series [7] it was above 4 µg/mL; in [11], 4 µg/mL. Further, the MIC was above 1 µg/mL against HeLa [4]; above 4 µg/mL in the series with HeLa [5]; above 1 µg/mL against Coxsackievirus B4; above 1 µg/mL against Semliki Forest virus; above 1 µg/mL against Sindbis virus; above 1 µg/mL in the series on Human respirovirus 3. For the same compound, the MIC is above 1 µg/mL in [8], above 1 µg/mL with Vaccinia virus, above 1 µg/mL in series [9] and above 4 µg/mL against HeLa [10]. Moreover, the CC50 in the series listed under Homo sapiens turned out to be 1.6 µM.

As for `N#C[C@@H]1[C@@H](O)[C@H](n2cnc3c(N)ncnc32)O[C@@H]1CO`, the values for the EC50 in [1] and in series [6] were 6.6 µg/mL (≈ 23.9 µM) and above 1.6 µM, respectively. Further, the MCC in series [2] was above 40 µg/mL; in series [3], 400 µg/mL; in series [7], 200 µg/mL; in [11], 200 µg/mL. The MIC against HeLa [4] was 150 µg/mL (≈ 543 µM); against HeLa [5] it was above 200 µg/mL; against Coxsackievirus B4, 100 µg/mL (≈ 362 µM); against Semliki Forest virus, 20 µg/mL (≈ 72.4 µM); against Sindbis virus, 10 µg/mL (≈ 36.2 µM); against Human respirovirus 3, 70 µg/mL (≈ 253 µM). Moreover, the MIC was above 100 µg/mL in series [8], 4 µg/mL (≈ 14.5 µM) against Vaccinia virus, above 200 µg/mL in [9] and above 200 µg/mL with HeLa [10]. In addition, in the series filed under Homo sapiens, the CC50 stood at 2.9 µM.

The values above are taken from ChEMBL document CHEMBL1124622, “Synthesis and antiviral activity of 3'-C-cyano-3'-deoxynucleosides” (J Med Chem, 1989).
